Bioassay records (PubChem)
MBD2 DNA inh: inhibitors of human MBD2 binding to methylated oligonucleotide; Q9UBB5; inhibition, % at 4.4 µM; 370,000 tested, 0.31% active; TR-FRET; in the data active = inhibition above about 13%
Target sequence (Q9UBB5 whole entry, looked up): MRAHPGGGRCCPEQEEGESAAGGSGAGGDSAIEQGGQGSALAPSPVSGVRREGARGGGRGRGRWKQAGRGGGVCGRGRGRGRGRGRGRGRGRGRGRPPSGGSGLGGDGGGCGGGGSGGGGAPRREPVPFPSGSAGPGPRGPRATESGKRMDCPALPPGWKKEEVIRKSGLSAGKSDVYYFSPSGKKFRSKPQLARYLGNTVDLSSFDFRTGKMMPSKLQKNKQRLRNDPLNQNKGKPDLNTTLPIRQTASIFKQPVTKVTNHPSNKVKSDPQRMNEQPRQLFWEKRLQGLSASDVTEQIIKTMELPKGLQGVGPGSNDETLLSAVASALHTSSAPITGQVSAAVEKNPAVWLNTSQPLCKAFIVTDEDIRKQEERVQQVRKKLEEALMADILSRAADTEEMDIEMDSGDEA
UHRF1 binding: UHRF1 methyl-DNA binding inhibition; 370,000 tested, 0.75% active; inhibition, % at 4.4 µM; UHRF1 binding to methylated oligo, TR-FRET; Q96T88; in the data active = inhibition above about 21%;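 note: UHRF1 SRA domain binding a hemimethylated CpG hairpin DNA probe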
TDP2 inh: blocks human TDP2 phosphodiesterase activity | recombinant TDP2, T5PNP hydrolysis, p-nitrophenol absorbance 415 nm | inhibition, % at 12.8 µM | 370,000 tested, 0.34% active | AID 720702;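 active = inhibition above the mean of all tested compounds plus 3 SD, set per campaign, cut at about 25% in these data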
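Test system: Human TDP2 enzyme | Reagent: 5 mM T5PNP | Compound dosing: 12.8 µM single point, 1% DMSO | Incubation: Enzyme reaction with compound for 2 h at 37 °C | Technique: p-Nitrophenol epi absorbance | Read-out: % inhibition relative to enzyme-containing and enzyme-free wells | Benchmarks: High control without enzyme, low control DMSO plus TDP2 | Replicates: Singlicate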
NSD2 HMT inh: NSD2 (human) methyltransferase inhibition. inhibition, % at 12.5 µM. 310,000 tested, 0.54% active. AID 743445. NSD2 peptide methylation, AlphaScreen, 120 min; in the data active = inhibition above about 50%
Casp6 inh: caspase-6 (human) enzyme inhibition | P55212 | purified caspase-6, Z-VEID-R110 cleavage fluorescence | inhibition, % at 12.5 µM | 350,000 tested, 0.53% active;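 active = mean inhibition across replicates at least about 35%, with every replicate also reaching that limit, limit read from the data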
Target sequence (P55212 24-179 limits assumed): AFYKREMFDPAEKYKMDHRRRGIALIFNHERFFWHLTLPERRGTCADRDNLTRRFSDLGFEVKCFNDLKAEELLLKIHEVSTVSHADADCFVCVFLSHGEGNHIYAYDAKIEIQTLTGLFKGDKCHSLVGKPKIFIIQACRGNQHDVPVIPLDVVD
Target sequence (P55212 194-293 limits assumed): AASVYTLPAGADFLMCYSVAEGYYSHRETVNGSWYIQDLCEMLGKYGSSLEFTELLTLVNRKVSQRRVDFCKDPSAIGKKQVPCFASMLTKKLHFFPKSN
LEDGF integ inh: blocks HIV-1 LEDGF/p75-dependent DNA integration. inhibition, % at 3.7 µM. TR-FRET IN-LEDGF/p75 DNA integration, Eu/Cy5. 370,000 tested, 0.64% active;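 active = inhibition above the screen-wide mean plus 3 SD, cut at about 13% in these data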;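 note: signal is the Cy5 over europium emission ratio at 671 and 618 nm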
IN multimer up: activates HIV-1 integrase multimerization in LEDGF counter-screen. shares compounds with LEDGF integ inh. TR-FRET HIV-1 integrase multimerization, biochemical. activation, % at 7.7 µM. 2,000 tested, 17% active. AID 1053131; in the data active = activation above about 8.9%
TRFRET interf: counter-screen for LEDGF/p75 integration inhibitors: TR-FRET optical interference; TR-FRET optical interference counterscreen, HIV-1 IN multimerization; inhibition, % at 7.7 µM; 2,000 tested, under 10 active; AID 1053135; shares compounds with LEDGF integ inh;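 active = inhibition above the mean over all tested compounds plus 3 SD, which no compound reached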
LEDGF integ conf: confirmation of HIV-1 LEDGF/p75-dependent integration inhibitors. inhibition, % at 3.7 µM. TR-FRET LEDGF/p75-dependent HIV-1 integration, biochemical. 2,000 tested, 36% active. AID 1053136. shares compounds with LEDGF integ inh; in the data active = inhibition above about 14%
Each line names hits and unclear results; the compound was inactive in the other large screens (follow-up assays come after a bar, where shown). Only some compounds are listed: those with a hit (about 1.8% of all), similar ones and a draw of the others.

CC1CN(C)C(C)C/C1=N/Oc1ccccc1[N+](=O)[O-] (stereo not drawn)	LEDGF integ inh 26 | IN multimer up inactive | TRFRET interf inactive | LEDGF integ conf inactive
CN(C)C(=O)C[C@@H]1C=C[C@@H](NC(=O)c2ccc(F)cc2)[C@H](CO)O1	none (no result: MBD2 DNA inh, UHRF1 binding, TDP2 inh, NSD2 HMT inh, LEDGF integ inh)
O=C1C(=O)c2c(C(=O)c3ccccc3)coc2-c2ccccc21	none
Cn1c(SCC(=O)N2CCOCC2)nnc1-c1cnccn1	LEDGF integ inh 20 (no result: Casp6 inh) | IN multimer up inactive | TRFRET interf inactive | LEDGF integ conf inactive
c1ccc(-n2c(-c3ccncc3)nnc2-c2ccco2)cc1	LEDGF integ inh 67 (no result: Casp6 inh) | IN multimer up inactive | TRFRET interf inactive | LEDGF integ conf inactive
CN(C)c1ccc(-c2[nH][nH]c(=O)c2NC(=O)c2ccc3ccccc3n2)cc1	TDP2 inh 90, LEDGF integ inh 31 (no result: NSD2 HMT inh) | IN multimer up inactive | TRFRET interf inactive | LEDGF integ conf 19
Cc1c2ccccc2nc2c(F)c(NCCO)c(F)c(F)c12	LEDGF integ inh 14 (no result: Casp6 inh) | IN multimer up inactive | TRFRET interf inactive | LEDGF integ conf inactive
Cc1noc(C)c1S(=O)(=O)N(C)C[C@@H]1Oc2ccc(NC(=O)NC3CCCCC3)cc2CC(=O)N([C@H](C)CO)C[C@H]1C	none (no result: MBD2 DNA inh, UHRF1 binding, TDP2 inh, NSD2 HMT inh, LEDGF integ inh)
COc1cccc(CNC(=O)[C@H]2[C@H](CO)[C@H]3Cn4c(cccc4=O)[C@@H]2N3C(=O)C2CCCC2)c1	none (no result: MBD2 DNA inh, UHRF1 binding, TDP2 inh, NSD2 HMT inh, LEDGF integ inh)
Fc1ccc(-c2nc3ccc(Cl)cn3c2Cc2ccccc2)cc1	none (no result: NSD2 HMT inh)
CN(CCc1ccccc1)C(=O)c1ccc(NC(=O)Cc2cccc(NC(=O)C3CCN(C(=O)c4ccccc4)CC3)c2)cc1	LEDGF integ inh 21 (no result: NSD2 HMT inh) | IN multimer up inactive | TRFRET interf inactive | LEDGF integ conf inactive
C[C@H](CO)N1C[C@H](C)[C@@H](CN(C)S(=O)(=O)c2ccc(F)cc2)Oc2ccc(NC(=O)CCCCCC(=O)Nc3ccccc3N)cc2C1=O	none (no result: MBD2 DNA inh, UHRF1 binding, TDP2 inh, NSD2 HMT inh, LEDGF integ inh)
Oc1ccc(/C=N/N2CCCCC2)c(O)c1O	Casp6 inh 39, LEDGF integ inh 28 | IN multimer up inactive | TRFRET interf inactive | LEDGF integ conf 25
Cc1ccc(NC(=O)CN2C(=O)N/C(=C/c3ccco3)C2=O)cc1	UHRF1 binding 34, LEDGF integ inh 21 (no result: Casp6 inh) | IN multimer up 14 | TRFRET interf inactive | LEDGF integ conf 26
COC(=O)C1=CN(Cc2ccccc2)C=C(C(=O)OC)C1c1ccc(O)c(OC)c1	none
CN(C)c1ccc(N/C=C/C(=O)c2ccco2)cc1	LEDGF integ inh 38 (no result: Casp6 inh) | IN multimer up 11 | TRFRET interf inactive | LEDGF integ conf inactive
CCOc1ccc(C(N)=O)cc1OC	none (no result: Casp6 inh)
O=C1C[C@@H](O)[C@H](O)c2cccc(O)c21	LEDGF integ inh 18 (no result: NSD2 HMT inh, Casp6 inh) | IN multimer up inactive | TRFRET interf inactive | LEDGF integ conf inactive
Cc1cc(C(=O)Nc2ccc3c(c2)C(=O)N(C)[C@H]2CC[C@@H](CC(=O)N[C@@H](C)c4ccccc4)O[C@H]2CO3)no1	none (no result: MBD2 DNA inh, UHRF1 binding, TDP2 inh, NSD2 HMT inh, LEDGF integ inh)
COc1ccc(N(CC(=O)Nc2cccc(N(C)S(C)(=O)=O)c2)S(=O)(=O)c2ccccc2)cc1Cl	LEDGF integ inh 44 | IN multimer up inactive | TRFRET interf inactive | LEDGF integ conf inactive
CC(=O)Nc1cccc(-c2ccnc3c2CC(C)(C(=O)NC(C)C)O3)c1 (stereo not drawn)	none
O=C(C[C@@H]1CC[C@@H]2[C@H](COC[C@H](O)CN2Cc2cccc(C(F)(F)F)c2)O1)NCc1ccncc1	none (no result: MBD2 DNA inh, UHRF1 binding, TDP2 inh, NSD2 HMT inh, LEDGF integ inh)
O=C(c1ccc(F)cc1)N1CC(=O)N2[C@H](CO)[C@H](c3ccc(C#CC4CC4)cc3)[C@H]2C1	none (no result: MBD2 DNA inh, UHRF1 binding, TDP2 inh, NSD2 HMT inh, LEDGF integ inh)
CCOC(=O)C1CCN(C(=O)CCC(=O)NNc2nc3ccccc3c3nc(C)nn23)CC1	none
CCOC(=O)C1=C(C)N(c2ccc(C)cc2)C(=O)/C1=C\c1cccs1	LEDGF integ inh 58 (no result: Casp6 inh) | IN multimer up inactive | TRFRET interf inactive | LEDGF integ conf inactive
CC(Sc1nnc(-c2ccccc2Br)o1)C(=O)N1CCOCC1 (stereo not drawn)	LEDGF integ inh 22.8 | IN multimer up inactive | TRFRET interf inactive | LEDGF integ conf inactive
COc1ccc(CS(=O)(=O)CC(C)(O)c2ccc(Cl)cc2)cc1 (stereo not drawn)	LEDGF integ inh 14 | IN multimer up inactive | TRFRET interf inactive | LEDGF integ conf inactive
COc1ccc(OCCCC(=O)OC(C)C(=O)Nc2ccc(NC(C)=O)cc2)cc1 (stereo not drawn)	none
CC(C)CNC(=O)COC(=O)c1c2c(nc3ccccc13)/C(=C\c1cccs1)CC2	none
CC1C(=O)N(Cc2cn(Cc3ccco3)nn2)CCS(=O)(=O)N1Cc1ccc(-c2cccnc2)cc1 (stereo not drawn)	LEDGF integ inh 17 (no result: NSD2 HMT inh) | IN multimer up inactive | TRFRET interf inactive | LEDGF integ conf inactive
COc1ccc2c3c([nH]c2c1)[C@@H](CO)N(C(=O)c1ccccn1)CC31CN(C(=O)C2CCCC2)C1	none (no result: MBD2 DNA inh, UHRF1 binding, TDP2 inh, NSD2 HMT inh, LEDGF integ inh)
NC(=O)/C(=C\c1ccco1)NC(=O)c1ccco1	LEDGF integ inh 14 | IN multimer up inactive | TRFRET interf inactive | LEDGF integ conf inactive
Cc1ccc(S(=O)(=O)NCC2COc3ccccc3O2)cc1 (stereo not drawn)	none
C[C@@H]1CN([C@H](C)CO)C(=O)c2cc(C#CC3CC3)cnc2O[C@@H]1CN(C)C(=O)Nc1ccc(F)cc1	none (no result: MBD2 DNA inh, UHRF1 binding, TDP2 inh, NSD2 HMT inh, LEDGF integ inh)
NC(Cc1c[nH]c2ccccc12)C(=O)NCc1ccco1 (stereo not drawn)	none
Cc1[nH]n(-c2ccccc2)c(=O)c1C(c1cccc([N+](=O)[O-])c1)c1c(C)[nH]n(-c2ccccc2)c1=O	TDP2 inh 89.6, LEDGF integ inh 26.7 | IN multimer up inactive | TRFRET interf inactive | LEDGF integ conf inactive
COc1ccc2c3c(n(C)c2c1)[C@H](CO)N(C(=O)NC(C)C)CC31CN(C(=O)NC(C)C)C1	none (no result: MBD2 DNA inh, UHRF1 binding, TDP2 inh, NSD2 HMT inh, LEDGF integ inh)
O=C(c1ccccn1)N1C[C@H]2[C@@H](c3ccccc31)[C@H](CO)N2C(=O)Nc1ccccc1	none (no result: MBD2 DNA inh, UHRF1 binding, TDP2 inh, NSD2 HMT inh, LEDGF integ inh)
O=Cc1ccc(-c2c(-c3ccccc3)oc3c2C(OCCCCO)CCC3)o1 (stereo not drawn)	LEDGF integ inh 30 (no result: NSD2 HMT inh) | IN multimer up inactive | TRFRET interf inactive | LEDGF integ conf inactive
C=CCN(c1ccccc1Cl)S(=O)(=O)c1cccc(C(=O)NCCc2ccc(OC)cc2)c1	LEDGF integ inh 89.6 (no result: Casp6 inh) | IN multimer up inactive | TRFRET interf inactive | LEDGF integ conf inactive
Fc1ccc(CNC(=S)Nc2cccc(Cl)c2)cc1	LEDGF integ inh 15 (no result: Casp6 inh) | IN multimer up inactive | TRFRET interf inactive | LEDGF integ conf inactive
